Here are results for 8 compounds from ChEMBL document CHEMBL1150855, “Five new prenylated stilbenes from the root bark of Lonchocarpus chiricanus” (2001).

Experiment [1] relates to Aedes aegypti. Put plainly: Larvicidal activity against Aedes aegypti larvae assessed as minimum concentration required to kill all larvae after 24 hrs by dilution test. The format is functional. In a few lines: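 Roughly 10 A. aegypti larvae per tube in tap water. Compound added from geometric dilutions of a 1 mg/100 µL DMSO stock, with the volume made up to 10 mL, for final 50 to 1 ppm. Tubes kept in darkness at 26-28 °C for 24 h, then lethality scored under lab light. Value is the minimal concentration (ppm) killing all larvae.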

Experiment [2] concerns Cladosporium cucumerinum. Put plainly: Antifungal activity against Cladosporium cucumerinum at 100 ug after 2 to 3 days by bioautographic TLC assay. It is filed as functional, organism-based. In short, it runs like this: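 Compounds in dichloromethane (1 mg/mL stock) were geometrically diluted across 1 to 0.015 mg/mL, and 10 µL of each dilution was applied to silica gel TLC plates. Plates were covered with C. cucumerinum in nutritive medium and incubated 2-3 days in moist boxes. The read-out was the minimal amount (µg) giving a clear inhibition zone on a dark gray background, up to 100 µg. Nystatin in MeOH served as the reference.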

In experiment [3] the test system is Cladosporium cucumerinum. Put plainly: Antifungal activity against Cladosporium cucumerinum assessed as minimum concentration required to inhibit fungal growth after 2 to 3 days by bioautographic TLC assay. The format is functional. In short, it runs like this: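 Stocks at 1 mg/mL in dichloromethane (nystatin in MeOH), geometrically diluted over 1 to 0.015 mg/mL. 10 µL of each dilution applied to silica gel TLC plates. Plates then covered with C. cucumerinum in nutritive medium and held 2-3 days in a moist atmosphere. Clear zones read against a dark grey background. Value is the minimal amount (µg) inhibiting growth; nystatin reference.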

Experiment [4] has as its system Cladosporium cucumerinum. Put plainly: Antifungal activity against Cladosporium cucumerinum after 24 hrs by agar-dilution assay. The format is functional. In a few lines: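 Test solutions made by geometric dilution in DMSO from a 3 mg/mL DMSO stock, added to Sabouraud agar in wells at a final 60 to 3 µg/mL. C. cucumerinum suspended in distilled water and spread over the agar. Plates sealed hermetically, 30 °C for 24 h. Value is the MIC (µg/mL). Compound-free growth controls; duplicates; nystatin reference at 10 to 0.1 µg/mL.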

Values after ≈ are worked out from the molar mass of the structure shown. Active and inactive are the calls of the source. Where only a bound is given, the exact number is not on record here.

The term MIC denotes the smallest concentration in the dilution series that meets the test's criterion for growth inhibition. A higher MIC goes with a need for much substance.

Regarding `CC(C)=CCc1c(O)cc(O)c(CC=C(C)C)c1/C=C/c1ccccc1` [LONGISTYLINE D], the Activity in experiment [1] is 6 ppm. Also, the outcome in experiment [2] was inactive.

As for `COc1c(CC=C(C)C)c(O)cc(/C=C/c2ccccc2)c1CC=C(C)C` [CHIRICANINE C], the Activity in experiment [1] is recorded as above 50 ppm. Moreover, in experiment [2], the result was inactive.

Take `CC(C)=CCc1c(O)cc(/C=C/c2ccccc2)cc1O` [CHIRICANINE A]: the values for the Activity in experiment [1] and in experiment [3] were 6 ppm and 5 µg, respectively. Moreover, in experiment [4], the lowest concentration to inhibit growth (MIC) was 30 µg/mL (≈ 107 µM).

With `CC1(C)Oc2cc(/C=C/c3ccccc3)cc(O)c2C[C@@H]1O` [CHIRICANINE B], the Activity in experiment [1] is recorded as above 50 ppm. Also, the result in experiment [2] was inactive.

Regarding NYSTATIN, the Activity in experiment [3] was determined as 0.2 µg. Besides, inhibition of growth in experiment [4] (MIC) required 1 µg/mL.

Take `COc1cc(/C=C/c2ccccc2)cc(OC)c1` [3,5-O-DIMETHYLPINOSYLVIN]: the Activity in experiment [1] stood at 3 ppm. Besides, the result in experiment [2] was inactive.

`CC(C)=CCc1c(O)cc2c(c1/C=C/c1ccccc1)CC(O)C(C)(C)O2` (stereo unspecified) [CHIRICANINE D]: the Activity in experiment [1] is reported as above 50 ppm. In experiment [2], the outcome was inactive.

With `C=C(C)[C@H]1Cc2c(ccc3c2O[C@@H]2COc4cc(OC)c(OC)cc4[C@@H]2C3=O)O1` [ROTENONE], in experiment [1], the Activity is listed as 3 ppm.
